Source: ChEMBL document CHEMBL1132628, “Quinuclidine inhibitors of 2,3-oxidosqualene cyclase-lanosterol synthase: optimization from lipid profiles” (J Med Chem, 1999)
Blank lines part the entries; values can stand above or below the compound they belong to.

Columns and labels:
[1] = molecular target: T1, Lanosterol synthase (Rattus norvegicus) (UniProt P48450); assay: The in vivo assay of compound for inhibition of cholesterol biosynthesis was measured on Oxidosqualene-lanosterol cyclase of rat at 5 mg/kg
T1 sequence (whole entry): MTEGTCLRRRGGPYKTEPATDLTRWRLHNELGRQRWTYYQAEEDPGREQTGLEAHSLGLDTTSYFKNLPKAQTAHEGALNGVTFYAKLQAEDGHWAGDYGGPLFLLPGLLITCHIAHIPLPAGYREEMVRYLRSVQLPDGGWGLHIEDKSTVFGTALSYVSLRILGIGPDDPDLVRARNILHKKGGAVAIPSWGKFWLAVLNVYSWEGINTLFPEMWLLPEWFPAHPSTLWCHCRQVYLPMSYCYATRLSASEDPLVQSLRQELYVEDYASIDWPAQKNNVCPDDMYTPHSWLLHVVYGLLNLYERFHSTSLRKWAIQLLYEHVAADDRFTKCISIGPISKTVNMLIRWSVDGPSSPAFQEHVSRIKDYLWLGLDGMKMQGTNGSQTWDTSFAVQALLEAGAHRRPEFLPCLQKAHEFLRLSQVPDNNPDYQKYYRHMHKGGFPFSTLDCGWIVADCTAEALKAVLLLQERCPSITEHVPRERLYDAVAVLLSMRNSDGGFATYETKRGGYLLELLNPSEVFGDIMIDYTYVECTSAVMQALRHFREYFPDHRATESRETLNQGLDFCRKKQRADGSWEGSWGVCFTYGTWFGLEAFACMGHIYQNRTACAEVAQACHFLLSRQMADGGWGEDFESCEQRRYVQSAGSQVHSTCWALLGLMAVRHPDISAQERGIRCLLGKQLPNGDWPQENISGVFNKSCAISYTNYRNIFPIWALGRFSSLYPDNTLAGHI

[2] = molecular target: T1, Lanosterol synthase (Rattus norvegicus); assay: The in vivo assay of compound for inhibition of cholesterol biosynthesis was measured on Oxidosqualene-lanosterol cyclase of rat at 5 mg/kg; assay type: functional, organism-based; design: dose 5 mg/kg
Summary of the method: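 Female rats (130 ± 20 g) on reverse lighting dosed orally in DMSO/HPMC; tritiated mevalonate (2.5 μCi) given 1 h later, rats killed after another 1 h. Liver extracts run on HPLC with radiodetection; peaks assigned against standard sterol intermediates' retention times; cholesterol synthesis inhibition from peak area, plus intermediate selectivity profile.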

[3] = molecular target: T2, Lanosterol synthase (Rattus norvegicus, UniProt P48450); assay: Inhibition of compound was measured on rat microsomal Oxidosqualene-lanosterol cyclase
T2 sequence (P48450 whole entry): T1 sequence (whole entry)
Summary of the method: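 Rat liver microsomes diluted in 50 mM phosphate buffer pH 7.4 with tween; compounds from DMSO stocks (10^-4 M, serial tenfold dilutions) preincubated with microsomes 10 min at 37 °C, then cold plus radiolabelled oxidosqualene added, 1 h incubation. Stopped with ethanolic KOH, heated 80 °C 2 h, hexane-extracted; inhibition from radiolabelled product.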

[4] = molecular target: T3, Squalene synthase (Rattus norvegicus, UniProt Q02769); assay: Compound was measured for the inhibition of rat microsomal squalene synthase enzyme
T3 sequence (Q02769 whole entry): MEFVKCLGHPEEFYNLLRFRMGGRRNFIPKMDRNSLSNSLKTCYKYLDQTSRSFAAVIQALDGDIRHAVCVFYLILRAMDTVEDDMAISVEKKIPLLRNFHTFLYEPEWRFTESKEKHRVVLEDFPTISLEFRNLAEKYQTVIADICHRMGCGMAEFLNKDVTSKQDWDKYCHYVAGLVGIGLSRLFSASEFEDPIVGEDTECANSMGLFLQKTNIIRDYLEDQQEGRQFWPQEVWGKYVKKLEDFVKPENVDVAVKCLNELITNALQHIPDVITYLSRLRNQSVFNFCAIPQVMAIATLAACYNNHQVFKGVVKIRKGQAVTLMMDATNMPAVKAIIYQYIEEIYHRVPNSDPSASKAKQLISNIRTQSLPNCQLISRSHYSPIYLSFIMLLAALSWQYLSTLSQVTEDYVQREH

Structure (SMILES): OC1(C#Cc2ccc(Oc3ccc(Br)cc3)cc2)CN2CCC1CC2 (centres undefined)
inhibition [1]: 55%

Structure (SMILES): Brc1ccccc1SC1CN2CCC1CC2 (centres undefined)
inhibition [1]: < 5%

Structure (SMILES): O=C(c1ccc(Cl)cc1)c1ccc(OC2CN3CCC2CC3)cc1 (centres undefined)
inhibition [2]: 92%

Structure (SMILES): O=C(/C=C1\CN2CCC1CC2)c1ccc(C(=O)c2ccc(Br)cc2)cc1
inhibition [2]: 84%

Structure (SMILES): OC1(C#Cc2ccc(Sc3ccc(Br)cc3)cc2)CN2CCC1CC2 (centres undefined)
inhibition [1]: 79%

Structure (SMILES): Brc1cccc(SC2CN3CCC2CC3)c1 (centres undefined)
inhibition [1]: < 5%

Structure (SMILES): O=S(=O)(c1ccc(Br)cc1)c1ccc(C#CC2(O)CN3CCC2CC3)cc1 (centres undefined)
inhibition [1]: 94%

Structure (SMILES): OC1(c2ccc(-c3ccccc3)cc2)CN2CCC1CC2 (centres undefined)
IC50 [3]: > 100 nM

Structure (SMILES): Brc1ccc(SC2CN3CCC2CC3)cc1 (centres undefined)
inhibition [1]: 47%

inhibition [1]: 98%
Structure (SMILES): O=C(c1ccc(C(F)(F)F)cc1)N1CCC(=Cc2ccc(C3=NCCO3)cc2)CC1

Structure (SMILES): C=CCc1cc(CCC(=O)OCC)ccc1C#CC1(O)CN2CCC1CC2 (centres undefined)
IC50 [3]: > 100 nM | IC50 [4]: 6 nM

Structure (SMILES): O=C(c1ccc(Br)cc1)c1ccc(C#CC2(O)CN3CCC2CC3)cc1 (centres undefined)
inhibition [1]: 59%

Structure (SMILES): [O-][S+](c1ccc(Br)cc1)c1ccc(C#CC2(O)CN3CCC2CC3)cc1 (centres undefined)
inhibition [1]: 83%
